In test [1] the target is T1, Acyl-protein thioesterase 1 (Rattus norvegicus, UniProt P70470). As to the kind of experiment: ChEBML_100186. An excerpt: in vitro inhibitory activity against Lysosomal phospholipase A1 consisting of negatively charged liposomes and lysosomal extracts. p<0.05
For test [2], the target named is T1, Acyl-protein thioesterase 1. Kind of test: in vitro inhibitory activity against Lysosomal phospholipase A1 consisting of negatively charged liposomes and lysosomal extracts. A digest of the protocol: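 Lysosomal phospholipase activity measured on labeled phosphatidylcholine incorporated into negatively charged liposomes, read as release of labeled lysophosphatidylcholine.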

We go through four compounds from BindingDB's records for doi:10.1021/jm00108a037 (Katholieke Universiteit Leuven, 1991).

T1 sequence (P70470 whole entry): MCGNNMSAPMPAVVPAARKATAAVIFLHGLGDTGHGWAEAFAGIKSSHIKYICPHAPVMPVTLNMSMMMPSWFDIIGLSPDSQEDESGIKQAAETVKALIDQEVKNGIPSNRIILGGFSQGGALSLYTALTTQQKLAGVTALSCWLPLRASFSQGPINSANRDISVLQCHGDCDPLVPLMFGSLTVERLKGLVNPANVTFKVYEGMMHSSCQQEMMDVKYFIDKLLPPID

In the case of `NCC1OC(OC2C(N)CC(N)(CO)C(OC3OC(CO)C(O)C(N)C3O)C2O)C(N)C(O)C1O` (centres undefined), it took 79 µM to reach half-maximal inhibition in test [1] (IC50).
With `[N-]=[N+]=NCC1OC(OC2C(O)C(OC3OC(CN)C(O)C(O)C3N)C(N)CC2(N)CO)C(O)C(N)C1O` (centres undefined), the IC50 (in general, the midpoint of a concentration-inhibition curve) in test [1] was determined as 95 µM.
On to `NCC1OC(OC2C(N)CC(N)(CO)C(OC3OC(CCl)C(O)C(N)C3O)C2O)C(N)C(O)C1O` (centres undefined), for which the IC50 in test [2] is 105 µM.
Same read-out and setting: under `CC(=O)NCC1OC(OC2C(O)C(OC3OC(CN)C(O)C(O)C3N)C(N)CC2(N)CO)C(O)C(N)C1O` (centres undefined) stands 119 µM.
